{"data": "Published values pooled from the literature", "Tyrosine-protein phosphatase YopH": "Tyrosine-protein phosphatase YopH (Yersinia enterocolitica, UniProt P15273)", "DRD1": "D(1A) dopamine receptor (DRD1, Homo sapiens, UniProt P21728)"}
{"SMILES": "CN(C)c1ccc(/C=C/c2cc(/C=C/c3ccc(N(C)C)cc3)n3n[n+](C)nc3n2)cc1", "target": "Tyrosine-protein phosphatase YopH", "test": "enzyme activity, inhibitor", "measurement": "IC50", "result": "4.44 µM"}
{"SMILES": "CC(C)CCC[C@@H](C)[C@H]1CC[C@H]2[C@@H]3CC=C4C[C@@H](O)CC[C@]4(C)[C@H]3CC[C@]12C", "target": "hly (Listeria monocytogenes, UniProt P13128)", "test": "binding", "conditions": "pH 5.5", "measurement": "Kd", "result": "0.296 µM"}
{"SMILES": "CNC(C)C(=O)c1ccccc1 (racemic)", "target": "Sodium-dependent serotonin transporter (SLC6A4, Homo sapiens, UniProt P31645)", "test": "calcium signal, agonist, fluorescence", "measurement": "EC50", "result": "24.8 µM"}
{"SMILES": "O=C(O)c1cc(-c2ccc([C@@H]3C[C@@H]4C[C@H]3CN4)cc2)c2ccc(-c3ccc(C(F)(F)F)cc3)cc2c1", "target": "DRD1", "test": "cell-free assay, radioligand", "measurement": "Ki", "result": "1.4 to 2.2 µM"}
{"SMILES": "CC=C1[C@H]2C=C(C)C[C@]1(N)c1cc(O)c(=O)[nH]c1C2", "target": "Cholinesterase (BCHE, Equus caballus, UniProt P81908)", "test": "enzyme activity, inhibitor, Ellman", "measurement": "IC50", "result": "155 µM"}
{"SMILES": "O=C(O)c1cc(-c2ccc([C@H]3C[C@H]4C[C@@H]3NC4=O)cc2)c2ccc(-c3ccc(C(F)(F)F)cc3)cc2c1", "target": "DRD1", "test": "cell-free assay, radioligand", "measurement": "Ki", "result": "1.4 to 2.2 µM"}
{"SMILES": "NNC(=O)c1ccncc1", "target": "Adenosylmethionine-8-amino-7-oxononanoate aminotransferase (Mycobacterium tuberculosis, UniProt P9WQ81)", "test": "enzyme activity, inhibitor", "measurement": "Ki", "result": "> 100 µM"}
{"SMILES": "[Na+].[Na+].[Na+].[O]=[V]([O-])([O-])[O-]", "target": "Tyrosine-protein phosphatase YopH", "test": "enzyme activity, inhibitor", "measurement": "Ki", "result": "1.58 µM"}
{"SMILES": "C[C@H](N)Cc1ccccc1", "target": "Neuronal acetylcholine receptor subunit alpha-7 (Chrna7, Mus musculus, UniProt P49582)", "test": "ligand displacement, radioligand", "conditions": "cell membranes", "measurement": "Ki", "result": "49.7 µM"}
